From PubChem BioAssay AID623869 (Vanderbilt High Throughput Screening Facility, 2012)
In all, about 2,100 compounds went through this assay and about 75 (4%) were called active.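 How the source made its calls: active means calcium fluorescence trace judged by eye to show a response, as agonist, enhancer of the glutamate response, or inhibitor; inactive means trace judged by eye to show no response.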 Many of the other results were omitted from the sample, so actives are more common in it than they were.

Biological target: Metabotropic glutamate receptor 8 (Rattus norvegicus) (UniProt P70579)
Sequence (P70579 whole entry, looked up): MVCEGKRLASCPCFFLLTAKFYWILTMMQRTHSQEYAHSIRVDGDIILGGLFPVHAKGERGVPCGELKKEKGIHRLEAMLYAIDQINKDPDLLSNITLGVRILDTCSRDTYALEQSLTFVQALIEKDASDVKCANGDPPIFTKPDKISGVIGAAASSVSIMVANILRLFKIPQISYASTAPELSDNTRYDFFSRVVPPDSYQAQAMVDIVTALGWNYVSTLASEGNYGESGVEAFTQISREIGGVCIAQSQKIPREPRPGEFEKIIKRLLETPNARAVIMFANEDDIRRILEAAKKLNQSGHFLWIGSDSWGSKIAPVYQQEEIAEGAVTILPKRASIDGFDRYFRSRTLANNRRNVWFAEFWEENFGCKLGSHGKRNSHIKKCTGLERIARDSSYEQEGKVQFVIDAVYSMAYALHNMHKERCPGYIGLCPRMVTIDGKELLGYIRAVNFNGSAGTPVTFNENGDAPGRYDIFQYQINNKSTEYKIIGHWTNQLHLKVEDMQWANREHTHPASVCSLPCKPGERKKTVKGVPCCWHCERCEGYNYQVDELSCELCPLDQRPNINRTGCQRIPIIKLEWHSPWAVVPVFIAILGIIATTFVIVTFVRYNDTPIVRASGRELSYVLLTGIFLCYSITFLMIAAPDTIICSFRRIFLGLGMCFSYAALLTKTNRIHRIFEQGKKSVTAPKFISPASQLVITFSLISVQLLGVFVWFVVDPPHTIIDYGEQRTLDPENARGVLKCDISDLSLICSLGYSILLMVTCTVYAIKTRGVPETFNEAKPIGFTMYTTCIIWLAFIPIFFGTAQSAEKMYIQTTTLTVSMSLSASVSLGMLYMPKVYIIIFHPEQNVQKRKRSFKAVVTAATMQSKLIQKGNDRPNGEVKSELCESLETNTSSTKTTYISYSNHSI
Experiment: rat mGlu8 modulation via Gqi9 calcium signal, confirmation, counter-screen for GIRK activator project, cell-based, HEK293 rmGlu8, Gqi9 chimera, Fluo-4 calcium (AID 623869)
Details: HEK293 rmGlu8/Gqi9 calcium flux, Fluo-4 fluorescence; glutamate at EC20 added after compound
Procedure, shortened: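 Material: rat mGlu8 HEK-293 cells with transient Gqi9. Medium: HEPES-buffered HBSS, pH 7.4. Compound: one dose, 20 µM addition solution, 0.2% DMSO. Schedule: compound 4 min before glutamate, then 2 min recording. Technique: Fluo-4 calcium fluorescence sampled at 1 Hz.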

Row | Structure (SMILES) | outcome
1 | Cc1ccc(NC(=S)c2nc3ccccc3[nH]2)cc1 | inactive; 0
2 | Cc1ccc(C(=O)NNC(=S)NC(=O)c2ccc(Cl)cc2Cl)cc1 | inactive; 4
3 | O=C(c1ccco1)N1CCN(C(=O)c2cnn3c2NC(c2cccs2)CC3C(F)(F)F)CC1 (configuration not stated) | inactive; 0
4 | Cn1c(=O)c2c(nc3sccn32)n(C)c1=O | inactive; 0
5 | COC(=O)c1ccccc1NC(=S)NC(=O)c1ccccc1 | inactive; 0
6 | COc1ccccc1C(=O)N1c2ccccc2Sc2ccccc21 | inactive; 0
7 | O=C(NC(=S)Nc1ccccc1)c1csnn1 | inactive; 0
8 | O=c1c2ccccc2[nH]c(=S)n1CCCN1CCN(C2CCCCC2)CC1 | inactive; 0
9 | Cc1ccc2nc(-c3ccc(O)cc3)c(Nc3ccc4c(c3)OCCO4)n2c1 | inactive; -1
10 | CCOC(=O)c1c2n(c3c(NCc4ccccc4)ncnc13)CCCC2 | inactive; 0
11 | CC(=O)Nc1ccc(C(=O)CSc2nc3ccc(C)cc3[nH]2)cc1 | inactive; 0
12 | O=C(COc1ccccc1Cl)NC(=S)N1CCc2ccccc21 | inactive; 0
13 | O=C(NC(=S)N1CCCc2ccccc21)c1ccc(Cl)cc1 | inactive; 0
14 | c1csc(CCNc2ncnc3sc4c(c23)CCC4)c1 | inactive; 0
15 | O=C(N/N=C(\c1ccccc1)c1cccnc1)C(O)(c1ccccc1)c1ccccc1 | inactive; 0
16 | COC(=O)c1ccc(NC(=S)NC(=O)c2c(Cl)cnn2C)cc1 | inactive; 0
17 | CCCCNC(=S)NC(=O)c1ccc(Cl)cc1Cl | inactive; 0
18 | COc1cc(/C=C2\SC(=S)NC2=O)ccc1OS(=O)(=O)c1ccccc1 | active; 2
19 | C=C(C)CNC(=S)Nc1nc2c(cc1C(=O)OCC)CCCC2 | inactive; 0
20 | COc1cc(/C=C2/SC(=S)NC2=O)ccc1OS(=O)(=O)c1ccc(C)cc1 | inactive; 0
21 | COc1ccc2nc(N3C(=O)/C(=C/c4ccccc4)NC3=S)sc2c1 | inactive; 0
22 | CCCCOC(=O)c1ccc(NC(=S)NC(=O)c2c(Cl)cnn2CC)cc1 | inactive; 0
23 | CCCN(CCC)C(=S)NC(=O)c1ccc(Cl)cc1Cl | inactive; 0
24 | C=CCn1c(O)c(N=NC(=O)OC(C)(C)C)c2ccccc21 | inactive; 0

Row | Structure (SMILES) | outcome
25 | O=C(O)c1ccccc1C(=O)Nc1ccc(-c2csc(-c3ccccc3)n2)cc1 | active; 1
26 | O=S(=O)(Nc1nc(-c2sccc2Cl)cs1)c1cc(Cl)ccc1Cl | active; -1
27 | FC(F)(F)c1cccc(N2CCN(C(=S)NC3CCCCC3)CC2)c1 | inactive; 0
28 | CCC(C)n1c(=S)[nH]c2c(sc3ccc([N+](=O)[O-])cc32)c1=O (configuration not stated) | inactive; 4
29 | CC(Oc1ccc(Cl)cc1)C(=O)NNC(=S)NC(=O)c1ccco1 (configuration not stated) | active; 1
30 | C/C(=N\NC(=O)c1ccccc1O)c1ccc(Br)s1 | inactive; 0
31 | CCC1(c2ccc(Cl)cc2)NC(=S)N(c2ccccc2)N1 (configuration not stated) | inactive; 0
32 | C=CCn1c(=S)[nH]c2sc3c(c2c1=O)CCC3 | inactive; 0
33 | CSc1nc(-c2ccccc2)[nH]c(=S)c1C(C)=O | inactive; 0
34 | CCC1c2ccc(C)n2CCN1C(=O)Nc1ccccc1C(=O)OC (configuration not stated) | active; 2
35 | COC(=O)CSC1=NS(=O)(=O)c2ccccc21 | active; -1
36 | O=C1OC2(CCCCC2)OC(=O)C1=CNc1nc2ccccc2s1 | inactive; 0
37 | COC(=O)C1=NN(C(=O)c2ccc(C)cc2)C(O)(c2ccc(Cl)cc2)C1 (configuration not stated) | inactive; 4
38 | CN(C)S(=O)(=O)c1cccc(NC(=S)Nc2ccc(Cl)cc2Cl)c1 | inactive; 4
39 | CCCN(CCC)CCCNC(=O)c1cc2c(=O)n(C)c3ccccc3c2n1C | inactive; 0
40 | O=C1NC(=O)/C(=C\c2ccccc2Oc2ccc(F)c(F)c2)S1 | inactive; 0
41 | CC(C)CNC(=S)Nc1ccc(Oc2ccccc2)cc1 | active; 2
42 | Cc1cc(NC(=O)Nc2ccccc2)n(-c2ccccc2)n1 | inactive; 0
43 | O=C(NC(Nc1nc2ccc([N+](=O)[O-])cc2s1)(C(F)(F)F)C(F)(F)F)c1ccccc1 | inactive; 4
44 | C=CCn1c(=S)[nH]c2ccccc2c1=O | inactive; 0
45 | COc1ccc(N2CCCn3c2nc2c3c(=O)n(Cc3ccccc3F)c(=O)n2C)c(OC)c1 | inactive; 0
46 | Cc1cccc(C)c1NC(=S)NC(=O)CCc1ccccc1 | inactive; 0
47 | FC(F)(F)Oc1ccc(NC(=S)NCc2ccccc2)cc1 | inactive; 4
48 | CCCn1c(=O)c2ccccc2n2c(SCc3nc4ccccc4s3)nnc12 | inactive; 0

Row | Structure (SMILES) | outcome
49 | Cc1nc(SC2CCOC2=O)c2c(C)c(C)sc2n1 (configuration not stated) | inactive; 0
50 | O=C(NCc1ccccc1)c1ccc2c(=O)n(CCCN3CCCC3=O)c(=S)[nH]c2c1 | active; -1
51 | CCCc1cc(-c2n[nH]c(=S)n2C(C)c2ccccc2)cs1 (configuration not stated) | inactive; 0
52 | N#C/C(=C/C=C/c1ccccc1)C(=O)Nc1ccccc1 | inactive; 0
53 | Cc1ccccc1C(=O)NNC(=S)NC(=O)c1ccccc1 | active; 1
54 | CCC(=O)n1nc(-c2cccnc2)nc1NCc1ccc(OC)cc1 | inactive; 0
55 | CC(C)(C)c1ccc(C(=O)NC(=S)Nc2nc3c(s2)CCCC3)cc1 | active; 2
56 | O=C(c1cc(-c2ccccc2)on1)N1CCCC1 | inactive; 0
57 | Cc1ccccc1NC(=S)NNC(=O)c1csc2c1CCC(C)C2 (configuration not stated) | inactive; 0
58 | Cc1ccc(C(=O)NNC(=S)NC(=O)c2ccc(Cl)cc2)cc1 | inactive; 4
59 | Cc1ccc(-c2csc3nc[nH]c(=S)c23)cc1C | inactive; 0
60 | O=C1c2ccccc2NC(c2ccc(-c3cccc(Cl)c3)o2)N1O (configuration not stated) | inactive; 0
61 | O=C(NC(=S)N(CCCCO)C1CCCCC1)c1sc2ccccc2c1Cl | inactive; 0
62 | O=C(NC(=S)NCCc1ccccc1)c1ccco1 | inactive; 0
63 | Brc1ccccc1-c1nnc2sc(-c3ccc4c(c3)OCCO4)nn12 | inactive; 0
64 | O=C(N/C(=N\O)c1ccccc1)Nc1ccc(Cl)cc1 | active; 2
65 | C=CCN(CC=C)C(=S)NC(=O)/C=C/c1ccc(C)cc1 | inactive; 0
66 | O=C1OCCC1Sc1nc2cc(Cl)ccc2n1Cc1ccccc1 (configuration not stated) | active; 2
67 | Cc1cccc(C(=O)NNC(=O)C(=O)NC(C)(C)C)c1 | inactive; 0
68 | C/C(=N\NC(=O)c1cccc(F)c1)c1ccc(Br)s1 | active; 1
69 | O=c1c2ccccc2nc(-c2cccc(Cl)c2)n1O | inactive; 0
70 | CC1(C)Cc2c(sc3[nH]c(=S)n(Cc4ccco4)c(=O)c23)CO1 | inactive; 0
71 | CCn1c(O)c(N=NC(=O)CNc2cccc(C)c2)c2ccccc21 | inactive; 0
72 | O=C(NNC(=S)Nc1cccc2ccccc12)c1cccc(Br)c1 | inactive; 0
